# System: HEK-293T
# Assay: Multiplex assay against HEK293T
# Format: toxicity, cell-based
# Details: human
# Method in brief: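 With compound added, live cells were imaged on a CQ1 microscope at 37°C and 5% CO2; staining with Hoechst33342, BioTracker Green Microtubule Cytoskeleton Dye, MitoTracker Red and Annexin V Alexa Fluor 680 had been done at seeding. The CellPathfinder machine-learning gating scheme split cells into Hoechst high-intensity objects or normal cells, normal cells into healthy, pyknosed or fragmented nuclei, and pyknosed cells into mitotic or apoptotic. The tubulin, mitochondrial-mass and membrane-permeability phenotypes are per cents of healthy-nucleus cells.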
# [1] = 12 h, 1 µM, compound concentration 1 uM, replicate 1
# [2] = 12 h, 1 µM, compound concentration 1 uM, replicate 2
# [3] = 12 h, 10 µM, compound concentration 10 uM, replicate 1
# [4] = 12 h, 10 µM, compound concentration 10 uM, replicate 2
# [5] = 24 h, 1 µM, compound concentration 1 uM, replicate 1
# [6] = 24 h, 1 µM, compound concentration 1 uM, replicate 2
# [7] = 24 h, 10 µM, compound concentration 10 uM, replicate 1
# [8] = 24 h, 10 µM, compound concentration 10 uM, replicate 2
# [9] = 48 h, 1 µM, compound concentration 1 uM, replicate 1
# [10] = 48 h, 1 µM, compound concentration 1 uM, replicate 2
# [11] = 48 h, 10 µM, compound concentration 10 uM, replicate 1
# [12] = 48 h, 10 µM, compound concentration 10 uM, replicate 2
smiles,measurement,setting,value
COc1ccccc1N1CCN(C[C@@H](C(=O)NC(C)(C)C)c2ccccc2)CC1.Cl.Cl,Population Apoptotic (%),[1],24%
same,Population Fragmented Nuclei (%),[1],7%
same,Population Healthy Nuclei (%),[1],77%
same,Population Hoechst High Intensity Objects (%),[1],7%
same,Population Membrane Permeable-Phenotype (%),[1],0%
same,Population Mitochondria Different-Phenotype (%),[1],48%
same,Population Mitotic Cells (%),[1],75%
same,Population Normal (%),[1],92%
same,Population Pyknosed Nuclei (%),[1],14%
same,Population Tubulin-Different-Phenotype (%),[1],47%
same,Total Cell Count,[1],434
same,Population Apoptotic (%),[2],42%
same,Population Fragmented Nuclei (%),[2],4%
same,Population Healthy Nuclei (%),[2],76%
same,Population Hoechst High Intensity Objects (%),[2],6%
same,Population Mitochondria Different-Phenotype (%),[2],77%
same,Population Mitotic Cells (%),[2],57%
same,Population Normal (%),[2],93%
same,Population Pyknosed Nuclei (%),[2],19%
same,Population Tubulin-Different-Phenotype (%),[2],35%
same,Total Cell Count,[2],300
same,Population Apoptotic (%),[3],62%
same,Population Fragmented Nuclei (%),[3],7%
same,Population Healthy Nuclei (%),[3],69%
same,Population Hoechst High Intensity Objects (%),[3],7%
same,Population Membrane Permeable-Phenotype (%),[3],0%
same,Population Mitochondria Different-Phenotype (%),[3],88%
same,Population Mitotic Cells (%),[3],37%
same,Population Normal (%),[3],92%
same,Population Pyknosed Nuclei (%),[3],23%
same,Population Tubulin-Different-Phenotype (%),[3],74%
same,Total Cell Count,[3],333
same,Population Apoptotic (%),[4],58%
same,Population Fragmented Nuclei (%),[4],5%
same,Population Hoechst High Intensity Objects (%),[4],16%
same,Population Mitochondria Different-Phenotype (%),[4],79%
same,Population Mitotic Cells (%),[4],41%
same,Population Normal (%),[4],83%
same,Population Pyknosed Nuclei (%),[4],25%
same,Population Tubulin-Different-Phenotype (%),[4],59%
same,Total Cell Count,[4],231
same,Population Apoptotic (%),[5],19%
same,Population Fragmented Nuclei (%),[5],8%
same,Population Healthy Nuclei (%),[5],81%
same,Population Hoechst High Intensity Objects (%),[5],4%
same,Population Membrane Permeable-Phenotype (%),[5],0%
same,Population Mitochondria Different-Phenotype (%),[5],31%
same,Population Mitotic Cells (%),[5],80%
same,Population Normal (%),[5],95%
same,Population Pyknosed Nuclei (%),[5],9%
same,Population Tubulin-Different-Phenotype (%),[5],29%
same,Total Cell Count,[5],563
same,Population Apoptotic (%),[6],34%
same,Population Fragmented Nuclei (%),[6],11%
same,Population Healthy Nuclei (%),[6],76%
same,Population Hoechst High Intensity Objects (%),[6],6%
same,Population Mitochondria Different-Phenotype (%),[6],54%
same,Population Mitotic Cells (%),[6],65%
same,Population Normal (%),[6],93%
same,Population Pyknosed Nuclei (%),[6],11%
same,Population Tubulin-Different-Phenotype (%),[6],28%
same,Total Cell Count,[6],387
same,Population Apoptotic (%),[7],45%
same,Population Fragmented Nuclei (%),[7],8%
same,Population Healthy Nuclei (%),[7],68%
same,Population Hoechst High Intensity Objects (%),[7],7%
same,Population Membrane Permeable-Phenotype (%),[7],0%
same,Population Mitochondria Different-Phenotype (%),[7],77%
same,Population Mitotic Cells (%),[7],54%
same,Population Normal (%),[7],92%
same,Population Pyknosed Nuclei (%),[7],23%
same,Population Tubulin-Different-Phenotype (%),[7],61%
same,Total Cell Count,[7],377
same,Population Apoptotic (%),[8],66%
same,Population Healthy Nuclei (%),[8],76%
same,Population Hoechst High Intensity Objects (%),[8],14%
same,Population Mitochondria Different-Phenotype (%),[8],73%
same,Population Mitotic Cells (%),[8],33%
same,Population Normal (%),[8],85%
same,Population Pyknosed Nuclei (%),[8],15%
same,Population Tubulin-Different-Phenotype (%),[8],48%
same,Total Cell Count,[8],251
same,Population Apoptotic (%),[9],22%
same,Population Fragmented Nuclei (%),[9],13%
same,Population Healthy Nuclei (%),[9],78%
same,Population Hoechst High Intensity Objects (%),[9],2%
same,Population Membrane Permeable-Phenotype (%),[9],1%
same,Population Mitochondria Different-Phenotype (%),[9],19%
same,Population Mitotic Cells (%),[9],77%
same,Population Normal (%),[9],97%
same,Population Pyknosed Nuclei (%),[9],8%
same,Population Tubulin-Different-Phenotype (%),[9],18%
same,Total Cell Count,[9],908
same,Population Apoptotic (%),[10],38%
same,Population Fragmented Nuclei (%),[10],10%
same,Population Healthy Nuclei (%),[10],80%
same,Population Hoechst High Intensity Objects (%),[10],6%
same,Population Membrane Permeable-Phenotype (%),[10],0%
same,Population Mitochondria Different-Phenotype (%),[10],37%
same,Population Mitotic Cells (%),[10],61%
same,Population Normal (%),[10],93%
same,Population Pyknosed Nuclei (%),[10],9%
same,Population Tubulin-Different-Phenotype (%),[10],20%
same,Total Cell Count,[10],480
same,Population Apoptotic (%),[11],50%
same,Population Fragmented Nuclei (%),[11],14%
same,Population Healthy Nuclei (%),[11],72%
same,Population Hoechst High Intensity Objects (%),[11],6%
same,Population Membrane Permeable-Phenotype (%),[11],0%
same,Population Mitochondria Different-Phenotype (%),[11],59%
same,Population Mitotic Cells (%),[11],49%
same,Population Normal (%),[11],93%
same,Population Pyknosed Nuclei (%),[11],13%
same,Population Tubulin-Different-Phenotype (%),[11],44%
same,Total Cell Count,[11],467
same,Population Apoptotic (%),[12],62%
same,Population Fragmented Nuclei (%),[12],10%
same,Population Healthy Nuclei (%),[12],76%
same,Population Hoechst High Intensity Objects (%),[12],5%
same,Population Mitochondria Different-Phenotype (%),[12],58%
same,Population Mitotic Cells (%),[12],37%
same,Population Normal (%),[12],94%
same,Population Tubulin-Different-Phenotype (%),[12],36%
same,Total Cell Count,[12],375

# — ChEMBL document CHEMBL5058577, “EUbOPEN Chemogenomics Library 2 (Multiplex)” (2022)
